ChEMBL document CHEMBL3228037, “Syntheses and antiinflammatory actions of 4,5,6,7-tetrahydroindazole-5-carboxylic acids” (J Med Chem, 1979)

What was measured:
Rattus norvegicus [1] = assay: Antiinflammatory activity in rat assessed as inhibition of carrageenan-induced paw edema at 100 mg/kg, po preincubated for 1 hr followed by carrageenan challenge relative to control; format: functional
Summary of the method: (§1)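 Winter carrageenan edema screen in rats. Compound was given orally as a suspension in 0.5% CMC at 100 and/or 25 mg/kg. One hour later, 1% carrageenan solution was injected into the hind paw.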

Rattus norvegicus [2] = assay: Antiinflammatory activity in rat assessed as inhibition of carrageenan-induced paw edema at 25 mg/kg, po preincubated for 1 hr followed by carrageenan challenge relative to control; format: functional; summary of the method: as §1
Rattus norvegicus [3] = assay: Antiarthritic activity in po dosed rat assessed as reduction of adjuvant-induced foot volume administered as qd for 14 days starting on day 14 after adjuvant inoculation measured on day 28; format: functional
Summary of the method: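 Rats with established adjuvant arthritis (Newbould method) were dosed orally once daily for 14 days, starting on day 14 after adjuvant inoculation. Foot swelling was measured as volume. ED50 was estimated from the dose-response curve.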

Mus musculus = assay: Analgesic activity in po dosed mouse assessed as inhibition of acetic acid-induced writhing; format: functional
Summary of the method: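 Acetic acid writhing test after Koster, using 10 male mice per dose.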

Rattus norvegicus [4] = assay: Ulcerogenic activity in po dosed rat assessed as induction of lesions in gastric mucosa measured after 24 hrs; format: toxicity, organism-based; conditions: in vivo
Summary of the method: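 Compounds were suspended in 0.2% carboxymethylcellulose and given orally to seven male rats per dose, at five or more doses; controls got vehicle alone. Rats were killed 24 h later, and gastric lesions (hemorrhage, erosion, ulcer) were counted blind. MUD, the dose giving two lesions, was calculated graphically.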

Rattus norvegicus [5] = assay: Antiinflammatory activity in po dosed rat assessed as inhibition of carrageenan-induced paw edema preincubated for 1 hr followed by carrageenan challenge relative to control; format: functional
Summary of the method: (§2)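 Winter carrageenan paw edema in rats. Oral dosing as a suspension in 0.5% CMC was followed 1 h later by 1% carrageenan injected into the hind paw. Several doses were tested, and ED50 was read from the dose-response curve.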

Rattus norvegicus [6] = assay: Antiinflammatory activity in rat assessed as inhibition of carrageenan-induced paw edema at 2.5 mg/kg, po preincubated for 1 hr followed by carrageenan challenge relative to control; format: functional; summary of the method: as §2
Rattus norvegicus [7] = assay: Antiinflammatory activity in rat assessed as inhibition of carrageenan-induced paw edema at 10 mg/kg, po preincubated for 1 hr followed by carrageenan challenge relative to control; format: functional; summary of the method: as §2
Rattus norvegicus [8] = assay: Antiinflammatory activity in rat assessed as inhibition of carrageenan-induced paw edema at 50 mg/kg, po preincubated for 1 hr followed by carrageenan challenge relative to control; format: functional; summary of the method: as §2
Rattus norvegicus [9] = assay: Antiinflammatory activity in rat assessed as inhibition of carrageenan-induced paw edema at 3 mg/kg, po preincubated for 1 hr followed by carrageenan challenge relative to control; format: functional; summary of the method: as §2

## O=C(O)c1nn(-c2cccc(C(F)(F)F)c2)c2c1CC(C(=O)O)CC2 (centres undefined)
Rattus norvegicus [1]
  inhibition in vivo at 100 mg/kg: 0%

## O=C(O)C1CCc2c(cnn2-c2ccncc2)C1 (centres undefined)
Rattus norvegicus [2]
  inhibition in vivo at 25 mg/kg: 13.4%

## O=C(O)C1CCc2c(cnn2-c2ccc(O)cc2)C1 (centres undefined)
Rattus norvegicus [1]
  inhibition in vivo at 100 mg/kg: 14.7%

## O=C(O)C1CCc2c(cnn2-c2cccc(F)c2)C1 (centres undefined)
Rattus norvegicus [2]
  inhibition in vivo at 25 mg/kg: 38.2%

## O=C(O)c1ccccc1Nc1cccc(C(F)(F)F)c1 [FLUFENAMIC ACID]
Rattus norvegicus [3]
  ED50: 5.1 mg/kg
Mus musculus
  ED50: 160 mg/kg
Rattus norvegicus [4]
  MUD: 50 mg/kg
Rattus norvegicus [5]
  ED50: 20 mg/kg

## Cc1ccc(-n2cc3c(n2)CCC(C(=O)O)C3)cc1 (centres undefined)
Rattus norvegicus [1]
  inhibition in vivo at 100 mg/kg: 10.8%

## O=C(O)C1CCc2c(cnn2-c2ccccn2)C1 (centres undefined)
Rattus norvegicus [2]
  inhibition in vivo at 25 mg/kg: 57.9%

## Cc1ccc(-n2nc(C(=O)O)c3c2CCC(C(=O)O)C3)cc1 (centres undefined)
Rattus norvegicus [1]
  inhibition in vivo at 100 mg/kg: 0%

## O=C(O)C1CCc2nn(-c3ccc(Cl)cc3)cc2C1 (centres undefined)
Rattus norvegicus [1]
  inhibition in vivo at 100 mg/kg: 17.9%

## O=C(O)C1CCc2c(cnn2-c2ccccc2)C1 (centres undefined)
Rattus norvegicus [3]
  ED50: 1.5 mg/kg
Rattus norvegicus [6]
  inhibition in vivo at 2.5 mg/kg: 40.6%
Mus musculus
  ED50: 4.7 mg/kg
Rattus norvegicus [4]
  MUD: 20 mg/kg
Rattus norvegicus [5]
  ED50: 3.5 mg/kg
Rattus norvegicus [7]
  inhibition in vivo at 10 mg/kg: 72.6%

## CCCCC1C(=O)N(c2ccccc2)N(c2ccccc2)C1=O [PHENYLBUTAZONE]
Rattus norvegicus [3]
  ED50: 12 mg/kg
Mus musculus
  ED50: 810 mg/kg
Rattus norvegicus [4]
  MUD: 90 mg/kg
Rattus norvegicus [5]
  ED50: 78 mg/kg
Rattus norvegicus [8]
  inhibition in vivo at 50 mg/kg: 43.4%

## COc1ccc(-n2ncc3c2CCC(C(=O)O)C3)cc1 (centres undefined)
Rattus norvegicus [2]
  inhibition in vivo at 25 mg/kg: 9.8%

## O=C(O)C1CCc2nn(Cc3ccccc3)cc2C1 (centres undefined)
Rattus norvegicus [1]
  inhibition in vivo at 100 mg/kg: 3.7%

## O=C(O)C1CCc2nn(-c3cccc(C(F)(F)F)c3)cc2C1 (centres undefined)
Rattus norvegicus [1]
  inhibition in vivo at 100 mg/kg: 14.8%

## O=C(O)c1nn(-c2ccccc2)c2c1CC(C(=O)O)CC2 (centres undefined)
Rattus norvegicus [1]
  inhibition in vivo at 100 mg/kg: 0%

## Cc1ccccc1-n1cc2c(n1)CCC(C(=O)O)C2 (centres undefined)
Rattus norvegicus [1]
  inhibition in vivo at 100 mg/kg: 38%

## O=C(O)C1CCc2nn(-c3ccccn3)cc2C1 (centres undefined)
Rattus norvegicus [1]
  inhibition in vivo at 100 mg/kg: 11.5%

## COc1ccc(-n2cc3c(n2)CCC(C(=O)O)C3)cc1 (centres undefined)
Rattus norvegicus [1]
  inhibition in vivo at 100 mg/kg: 6%

## O=C(O)C1CCc2c(cnn2-c2cccc3ccccc23)C1 (centres undefined)
Rattus norvegicus [2]
  inhibition in vivo at 25 mg/kg: 13.1%

## O=C(O)C1CCc2nn(-c3ccccc3)cc2C1 (centres undefined)
Rattus norvegicus [1]
  inhibition in vivo at 100 mg/kg: 36.4%

## Cc1ccc(-n2ncc3c2CCC(C(=O)O)C3)cc1 (centres undefined)
Rattus norvegicus [2]
  inhibition in vivo at 25 mg/kg: 38.7%

## O=C(O)c1nn(-c2ccc(Cl)cc2)c2c1CC(C(=O)O)CC2 (centres undefined)
Rattus norvegicus [1]
  inhibition in vivo at 100 mg/kg: 0%

## O=C(O)C1CCc2c(cnn2-c2ccc(Cl)cc2)C1 (centres undefined)
Rattus norvegicus [3]
  ED50: 6.4 mg/kg
Mus musculus
  ED50: 7 mg/kg
Rattus norvegicus [4]
  MUD: 70 mg/kg
Rattus norvegicus [5]
  ED50: 17 mg/kg
Rattus norvegicus [7]
  inhibition in vivo at 10 mg/kg: 39.4%
Rattus norvegicus [2]
  inhibition in vivo at 25 mg/kg: 39.4%

## Cc1ccccc1-n1ncc2c1CCC(C(=O)O)C2 (centres undefined)
Rattus norvegicus [2]
  inhibition in vivo at 25 mg/kg: 0%

## O=C(O)C1CCc2c(cnn2Cc2ccccc2)C1 (centres undefined)
Rattus norvegicus [2]
  inhibition in vivo at 25 mg/kg: 15.9%

## O=C(O)C1CCc2nn(-c3cccc4ccccc34)cc2C1 (centres undefined)
Rattus norvegicus [2]
  inhibition in vivo at 25 mg/kg: 0%

## O=C(O)C1CCc2c(cnn2-c2cccc(C(F)(F)F)c2)C1 (centres undefined)
Rattus norvegicus [2]
  inhibition in vivo at 25 mg/kg: 35.6%

## COc1ccc2c(c1)c(CC(=O)O)c(C)n2C(=O)c1ccc(Cl)cc1 [INDOMETHACIN]
Rattus norvegicus [3]
  ED50: 0.3 mg/kg
Mus musculus
  ED50: 6.3 mg/kg
Rattus norvegicus [4]
  MUD: 5.6 mg/kg
Rattus norvegicus [5]
  ED50: 3.8 mg/kg
Rattus norvegicus [9]
  inhibition in vivo at 3 mg/kg: 35.5%
